In ChEMBL document CHEMBL5653631, “A Potent and Selective ULK1 Inhibitor Suppresses Autophagy and Sensitizes Cancer Cells to Nutrient Stress” (iScience, 2018):

Key:
[1] = molecular target: RAC-gamma serine/threonine-protein kinase (Homo sapiens) (UniProt Q9Y243); assay: Inhibition of human recombinant AKT3 at 40 nM in presence of ATP by radiometric assay relative to control
Summary of the method: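 Panel of 327 recombinant human kinases in radiometric activity assays, each screened in duplicate at a single inhibitor concentration; percent activity remaining relative to vehicle control, percent inhibition taken as 100 minus activity remaining.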

[2] = molecular target: T1, Tyrosine-protein kinase JAK3 (Homo sapiens) (UniProt P52333); assay: Inhibition of human recombinant JAK3 at 40 nM related to control ULK1
T1 sequence (whole entry): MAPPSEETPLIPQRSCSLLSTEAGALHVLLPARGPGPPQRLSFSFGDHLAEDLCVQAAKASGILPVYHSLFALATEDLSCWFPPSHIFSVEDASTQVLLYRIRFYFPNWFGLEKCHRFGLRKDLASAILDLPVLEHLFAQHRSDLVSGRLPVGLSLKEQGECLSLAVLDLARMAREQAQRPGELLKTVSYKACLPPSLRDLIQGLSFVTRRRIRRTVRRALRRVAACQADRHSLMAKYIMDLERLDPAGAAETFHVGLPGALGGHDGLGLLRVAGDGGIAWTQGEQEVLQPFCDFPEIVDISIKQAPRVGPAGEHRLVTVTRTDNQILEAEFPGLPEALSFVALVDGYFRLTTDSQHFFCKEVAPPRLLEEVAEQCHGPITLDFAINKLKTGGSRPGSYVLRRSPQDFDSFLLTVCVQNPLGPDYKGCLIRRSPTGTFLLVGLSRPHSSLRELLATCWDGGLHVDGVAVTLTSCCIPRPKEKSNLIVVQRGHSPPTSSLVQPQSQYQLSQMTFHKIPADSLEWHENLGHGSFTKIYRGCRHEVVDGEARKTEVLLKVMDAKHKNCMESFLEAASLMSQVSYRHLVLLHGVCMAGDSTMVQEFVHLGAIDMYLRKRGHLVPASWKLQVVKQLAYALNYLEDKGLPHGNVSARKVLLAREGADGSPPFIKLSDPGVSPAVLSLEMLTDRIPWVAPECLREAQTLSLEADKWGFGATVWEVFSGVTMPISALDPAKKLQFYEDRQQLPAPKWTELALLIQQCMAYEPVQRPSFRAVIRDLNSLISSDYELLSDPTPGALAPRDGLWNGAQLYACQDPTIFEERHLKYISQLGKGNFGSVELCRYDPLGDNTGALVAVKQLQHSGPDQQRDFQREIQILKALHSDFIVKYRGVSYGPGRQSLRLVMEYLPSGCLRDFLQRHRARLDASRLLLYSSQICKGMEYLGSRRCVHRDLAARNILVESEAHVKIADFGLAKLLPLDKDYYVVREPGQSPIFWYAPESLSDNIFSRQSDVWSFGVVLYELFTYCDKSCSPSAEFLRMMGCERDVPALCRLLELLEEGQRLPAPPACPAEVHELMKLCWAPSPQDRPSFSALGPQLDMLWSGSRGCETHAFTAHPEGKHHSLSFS

[3] = molecular target: Serine/threonine-protein kinase PAK 4 (Homo sapiens) (UniProt O96013); assay: Inhibition of human recombinant PAK4 at 40 nM related to control ULK1
Chain of Serine/threonine-protein kinase PAK 4 (Homo sapiens) (O96013 whole entry, looked up): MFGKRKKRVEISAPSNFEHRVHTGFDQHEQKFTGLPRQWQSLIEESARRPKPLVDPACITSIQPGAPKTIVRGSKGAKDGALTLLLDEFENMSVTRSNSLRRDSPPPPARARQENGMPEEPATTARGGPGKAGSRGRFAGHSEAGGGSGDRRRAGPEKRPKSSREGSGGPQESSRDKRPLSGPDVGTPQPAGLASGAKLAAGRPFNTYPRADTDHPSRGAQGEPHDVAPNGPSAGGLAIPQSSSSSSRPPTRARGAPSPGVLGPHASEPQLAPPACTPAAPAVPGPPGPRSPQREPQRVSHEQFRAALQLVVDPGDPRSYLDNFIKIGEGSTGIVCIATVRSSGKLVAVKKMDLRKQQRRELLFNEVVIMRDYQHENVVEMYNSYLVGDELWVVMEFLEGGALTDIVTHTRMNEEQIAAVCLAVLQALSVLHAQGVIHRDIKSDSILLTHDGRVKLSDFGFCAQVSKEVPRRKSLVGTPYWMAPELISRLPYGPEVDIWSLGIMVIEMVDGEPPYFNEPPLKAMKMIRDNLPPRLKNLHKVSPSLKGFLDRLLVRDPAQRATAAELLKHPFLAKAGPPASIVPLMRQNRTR

[4] = molecular target: Proto-oncogene tyrosine-protein kinase receptor Ret (Homo sapiens) (UniProt P07949); assay: Inhibition of human recombinant RET at 15 nM in presence of ATP by radiometric assay relative to control
Chain of Proto-oncogene tyrosine-protein kinase receptor Ret (Homo sapiens) (P07949 whole entry): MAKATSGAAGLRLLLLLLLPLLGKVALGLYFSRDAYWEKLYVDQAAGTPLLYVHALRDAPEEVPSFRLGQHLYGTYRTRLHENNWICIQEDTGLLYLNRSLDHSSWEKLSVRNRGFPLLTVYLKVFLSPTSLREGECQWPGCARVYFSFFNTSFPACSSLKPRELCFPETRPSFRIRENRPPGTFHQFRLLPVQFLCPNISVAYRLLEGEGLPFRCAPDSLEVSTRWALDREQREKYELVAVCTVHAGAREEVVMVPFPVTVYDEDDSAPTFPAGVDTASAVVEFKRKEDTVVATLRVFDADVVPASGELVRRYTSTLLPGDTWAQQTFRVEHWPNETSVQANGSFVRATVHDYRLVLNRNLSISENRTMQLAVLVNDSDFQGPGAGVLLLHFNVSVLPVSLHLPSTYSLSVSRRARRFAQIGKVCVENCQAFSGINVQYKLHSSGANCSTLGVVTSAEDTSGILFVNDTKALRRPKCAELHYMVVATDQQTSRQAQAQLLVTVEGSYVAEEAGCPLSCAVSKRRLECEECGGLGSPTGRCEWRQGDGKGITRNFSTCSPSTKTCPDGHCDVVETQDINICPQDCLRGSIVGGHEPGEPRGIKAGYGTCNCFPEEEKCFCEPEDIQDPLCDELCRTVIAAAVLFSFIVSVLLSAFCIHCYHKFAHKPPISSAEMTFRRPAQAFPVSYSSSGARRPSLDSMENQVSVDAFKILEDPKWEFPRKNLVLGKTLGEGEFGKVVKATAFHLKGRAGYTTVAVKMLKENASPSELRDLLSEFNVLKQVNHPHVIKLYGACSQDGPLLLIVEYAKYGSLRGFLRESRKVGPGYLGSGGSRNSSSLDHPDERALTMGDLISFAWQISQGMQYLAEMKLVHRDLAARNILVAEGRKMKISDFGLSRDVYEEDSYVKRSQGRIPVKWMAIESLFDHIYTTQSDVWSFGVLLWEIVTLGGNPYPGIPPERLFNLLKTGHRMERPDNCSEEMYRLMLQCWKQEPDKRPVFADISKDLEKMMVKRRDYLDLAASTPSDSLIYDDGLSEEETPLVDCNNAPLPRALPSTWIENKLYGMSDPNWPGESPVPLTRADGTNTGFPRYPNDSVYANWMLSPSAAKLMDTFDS

[5] = molecular target: Ribosomal protein S6 kinase alpha-1 (Homo sapiens) (UniProt Q15418); assay: Inhibition of human recombinant RSK1 at 15 nM in presence of ATP by radiometric assay relative to control
Chain of Ribosomal protein S6 kinase alpha-1 (Homo sapiens) (Q15418 whole entry): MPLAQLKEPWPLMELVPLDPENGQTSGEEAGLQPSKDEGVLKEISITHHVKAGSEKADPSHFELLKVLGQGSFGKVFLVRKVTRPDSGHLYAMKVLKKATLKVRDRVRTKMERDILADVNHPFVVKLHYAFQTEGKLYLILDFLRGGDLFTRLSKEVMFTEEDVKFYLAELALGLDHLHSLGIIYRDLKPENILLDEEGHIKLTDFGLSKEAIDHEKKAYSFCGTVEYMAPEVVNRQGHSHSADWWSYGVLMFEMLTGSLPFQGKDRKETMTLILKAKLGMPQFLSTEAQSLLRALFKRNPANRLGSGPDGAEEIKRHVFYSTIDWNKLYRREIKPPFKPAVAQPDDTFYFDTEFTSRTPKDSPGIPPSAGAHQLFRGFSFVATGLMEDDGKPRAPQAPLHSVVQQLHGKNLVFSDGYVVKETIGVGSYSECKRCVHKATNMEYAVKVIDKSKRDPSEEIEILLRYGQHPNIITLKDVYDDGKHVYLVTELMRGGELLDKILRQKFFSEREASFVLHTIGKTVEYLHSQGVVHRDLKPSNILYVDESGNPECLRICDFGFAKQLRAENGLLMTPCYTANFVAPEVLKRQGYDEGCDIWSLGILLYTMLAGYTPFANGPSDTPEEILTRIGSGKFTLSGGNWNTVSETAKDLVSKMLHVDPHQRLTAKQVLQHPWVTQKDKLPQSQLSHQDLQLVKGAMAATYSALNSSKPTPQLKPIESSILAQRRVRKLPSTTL

[6] = molecular target: Protein kinase C iota type (Homo sapiens) (UniProt P41743); assay: Inhibition of human recombinant PKCi at 15 nM in presence of ATP by radiometric assay relative to control
Chain of Protein kinase C iota type (Homo sapiens) (P41743 whole entry, looked up): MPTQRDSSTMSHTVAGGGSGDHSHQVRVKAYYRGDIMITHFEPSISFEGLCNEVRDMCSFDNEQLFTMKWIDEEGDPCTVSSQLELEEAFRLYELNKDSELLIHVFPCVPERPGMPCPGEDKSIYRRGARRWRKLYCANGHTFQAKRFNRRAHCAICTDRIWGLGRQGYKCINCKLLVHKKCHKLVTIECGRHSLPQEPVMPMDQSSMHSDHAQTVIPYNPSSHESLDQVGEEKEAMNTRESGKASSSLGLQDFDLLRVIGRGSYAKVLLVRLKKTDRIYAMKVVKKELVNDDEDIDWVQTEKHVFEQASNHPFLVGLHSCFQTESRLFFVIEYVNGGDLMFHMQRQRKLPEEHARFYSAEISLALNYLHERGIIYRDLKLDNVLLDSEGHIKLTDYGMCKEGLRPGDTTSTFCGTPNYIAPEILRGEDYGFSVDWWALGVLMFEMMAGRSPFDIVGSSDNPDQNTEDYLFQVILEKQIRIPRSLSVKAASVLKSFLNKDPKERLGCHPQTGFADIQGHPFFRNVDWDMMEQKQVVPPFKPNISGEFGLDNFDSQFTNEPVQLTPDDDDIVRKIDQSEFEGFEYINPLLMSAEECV

[7] = molecular target: T2, MAP kinase-activated protein kinase 5 (Homo sapiens) (UniProt Q8IW41); assay: Inhibition of human recombinant MAPKAPK5 at 500 nM in presence of ATP by radiometric assay relative to control
T2 sequence (whole entry): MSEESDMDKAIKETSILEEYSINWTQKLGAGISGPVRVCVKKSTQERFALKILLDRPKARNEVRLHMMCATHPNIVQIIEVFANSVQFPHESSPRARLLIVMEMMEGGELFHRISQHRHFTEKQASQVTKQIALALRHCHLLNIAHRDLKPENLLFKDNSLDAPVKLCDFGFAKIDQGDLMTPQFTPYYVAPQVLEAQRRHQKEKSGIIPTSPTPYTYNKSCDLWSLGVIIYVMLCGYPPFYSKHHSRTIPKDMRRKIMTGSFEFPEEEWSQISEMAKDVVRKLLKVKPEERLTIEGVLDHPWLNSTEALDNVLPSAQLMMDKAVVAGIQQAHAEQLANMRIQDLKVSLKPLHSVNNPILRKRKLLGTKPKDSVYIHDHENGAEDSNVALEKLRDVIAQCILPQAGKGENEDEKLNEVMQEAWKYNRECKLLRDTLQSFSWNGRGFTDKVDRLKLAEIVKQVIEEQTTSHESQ

[8] = molecular target: T3, MAP/microtubule affinity-regulating kinase 4 (Homo sapiens) (UniProt Q96L34); assay: Inhibition of human recombinant MARK4 at 500 nM related to control ULK1
T3 sequence (whole entry): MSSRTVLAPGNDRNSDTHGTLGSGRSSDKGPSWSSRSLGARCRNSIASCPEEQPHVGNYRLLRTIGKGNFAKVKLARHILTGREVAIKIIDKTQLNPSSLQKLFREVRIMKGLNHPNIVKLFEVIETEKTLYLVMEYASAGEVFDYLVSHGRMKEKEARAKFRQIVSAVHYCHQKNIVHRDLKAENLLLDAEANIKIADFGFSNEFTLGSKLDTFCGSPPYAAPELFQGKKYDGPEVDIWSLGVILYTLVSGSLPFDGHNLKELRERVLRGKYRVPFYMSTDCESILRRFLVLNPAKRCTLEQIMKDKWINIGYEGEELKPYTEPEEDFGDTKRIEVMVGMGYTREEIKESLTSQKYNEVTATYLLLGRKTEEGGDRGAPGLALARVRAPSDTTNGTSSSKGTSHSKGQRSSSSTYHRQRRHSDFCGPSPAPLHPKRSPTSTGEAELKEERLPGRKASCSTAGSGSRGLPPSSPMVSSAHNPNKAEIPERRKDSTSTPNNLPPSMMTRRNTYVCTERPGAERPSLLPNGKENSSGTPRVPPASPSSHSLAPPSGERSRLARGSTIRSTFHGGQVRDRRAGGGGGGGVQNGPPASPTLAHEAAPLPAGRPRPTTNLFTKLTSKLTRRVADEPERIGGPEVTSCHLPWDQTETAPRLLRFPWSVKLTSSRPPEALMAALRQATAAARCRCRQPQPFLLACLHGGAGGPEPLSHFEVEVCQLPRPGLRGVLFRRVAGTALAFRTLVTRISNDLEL

[9] = molecular target: Serine/threonine-protein kinase 26 (Homo sapiens) (UniProt Q9P289); assay: Inhibition of human recombinant MST4 at 500 nM related to control ULK1
Chain of Serine/threonine-protein kinase 26 (Homo sapiens) (Q9P289 2-416 limits assumed): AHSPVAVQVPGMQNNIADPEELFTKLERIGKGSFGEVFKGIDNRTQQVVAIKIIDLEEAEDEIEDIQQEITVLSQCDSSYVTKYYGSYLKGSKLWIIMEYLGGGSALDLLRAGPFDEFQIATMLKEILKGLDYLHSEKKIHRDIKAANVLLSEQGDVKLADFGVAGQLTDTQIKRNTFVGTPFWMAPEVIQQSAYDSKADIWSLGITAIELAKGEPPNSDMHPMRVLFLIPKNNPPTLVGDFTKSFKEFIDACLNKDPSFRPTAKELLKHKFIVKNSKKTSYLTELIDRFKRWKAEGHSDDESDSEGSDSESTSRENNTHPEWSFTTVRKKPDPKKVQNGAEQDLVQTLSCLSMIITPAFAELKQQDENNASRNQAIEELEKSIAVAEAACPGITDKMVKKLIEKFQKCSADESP

Chain of RAC-gamma serine/threonine-protein kinase (Homo sapiens) (Q9Y243 whole entry): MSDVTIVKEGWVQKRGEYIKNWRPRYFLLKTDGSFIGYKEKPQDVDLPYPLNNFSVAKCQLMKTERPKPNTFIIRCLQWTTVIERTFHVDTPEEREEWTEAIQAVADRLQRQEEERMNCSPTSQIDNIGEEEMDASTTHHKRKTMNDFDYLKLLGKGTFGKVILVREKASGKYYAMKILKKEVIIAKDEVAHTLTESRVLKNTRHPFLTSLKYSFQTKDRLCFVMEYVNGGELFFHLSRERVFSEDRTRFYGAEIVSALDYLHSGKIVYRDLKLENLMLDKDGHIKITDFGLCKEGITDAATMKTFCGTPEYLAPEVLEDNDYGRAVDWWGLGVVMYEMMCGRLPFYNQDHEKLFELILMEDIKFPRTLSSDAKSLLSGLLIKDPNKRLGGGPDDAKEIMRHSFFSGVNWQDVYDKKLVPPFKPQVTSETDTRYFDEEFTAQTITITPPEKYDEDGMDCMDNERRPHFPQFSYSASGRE

## O=C(N[C@@H](C1CC1)C(F)(F)F)c1cc(-c2cnn3cc(-c4ccc(F)cc4)cnc23)cs1
[1]
  inhibition: 2%
[2]
  fold change (FC): 0
[3]
  fold change (FC): 0.11

## CC(C)[C@H](NC(=O)c1cc(-c2cnn3cc(-c4ccc(OCCN5CCCCC5)cc4)cnc23)cs1)C(F)(F)F
[4]
  inhibition: 14%
[5]
  inhibition: 23%
[6]
  inhibition: 4%

## CNC(=O)c1ccccc1Oc1nc(Nc2cc(OC)c(OC)c(OC)c2)ncc1Br
[7]
  inhibition: 0%
[8]
  fold change (FC): 0.78
[9]
  fold change (FC): 0
